Screens deposited in PubChem BioAssay by several laboratories.
UHRF1 MBD2 ctr: blocks human UHRF1 binding to methylated DNA | Q96T88 | UHRF1 binding to methylated oligo, TR-FRET | inhibition, % at 4.4 µM | 370,000 tested, 0.75% active | AID 687016; in the data active = inhibition above about 21%;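 note: UHRF1 SRA domain binding a hemimethylated CpG hairpin DNA probe; 0% = median of test compound wells and 100% = reference inhibitor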
LEDGF integ inh: blocks HIV-1 LEDGF/p75-dependent DNA integration | TR-FRET IN-LEDGF/p75 DNA integration, Eu/Cy5 | AID 743269 | 370,000 tested, 0.64% active | inhibition, % at 3.7 µM;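 active = inhibition above the screen-wide mean plus 3 SD, cut at about 13% in these data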;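 note: signal is the Cy5 over europium emission ratio at 671 and 618 nm; 0% = plate median of compound wells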
MBD2 inh: inhibitors of human MBD2 binding to methylated oligonucleotide; inhibition, % at 4.4 µM; Q9UBB5; TR-FRET; 370,000 tested, 0.31% active; in the data active = inhibition above about 13%
CASP6 VEID inh: caspase-6 (human) enzyme inhibition. P55212. purified caspase-6, Z-VEID-R110 cleavage fluorescence. inhibition, % at 12.5 µM. 350,000 tested, 0.53% active;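 active = mean inhibition across replicates at least about 35%, with every replicate also reaching that limit, limit read from the data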;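 note: 0% = median of neutral control wells and 100% = no fluorescence left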
TDP2 inh: blocks human TDP2 phosphodiesterase activity; recombinant TDP2, T5PNP hydrolysis, p-nitrophenol absorbance 415 nm; 370,000 tested, 0.34% active; inhibition, % at 12.8 µM; AID 720702;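 active = inhibition above the mean of all tested compounds plus 3 SD, set per campaign, cut at about 25% in these data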;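 note: 0% = DMSO with enzyme and 100% = buffer with substrate but no TDP2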
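Material: recombinant human TDP2; quantity: TDP2 enzyme at 120 nM final; medium: Tris-HCl pH 7.5 with MgCl2; compound: single concentration, 12.8 µM nominal, with 1% DMSO; incubation: 2 h enzyme incubation at 37 °C; signal: epi absorbance; measure: percent inhibition; benchmarks: high control without enzyme, low control DMSO plus TDP2; repeats: singlicate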
NSD2 HMT inh: NSD2 (human) methyltransferase inhibition; NSD2 peptide methylation, AlphaScreen, 120 min; O96028; 310,000 tested, 0.54% active; inhibition, % at 12.5 µM; AID 743445; in the data active = inhibition above about 50%
Target sequence (O96028 whole entry, looked up): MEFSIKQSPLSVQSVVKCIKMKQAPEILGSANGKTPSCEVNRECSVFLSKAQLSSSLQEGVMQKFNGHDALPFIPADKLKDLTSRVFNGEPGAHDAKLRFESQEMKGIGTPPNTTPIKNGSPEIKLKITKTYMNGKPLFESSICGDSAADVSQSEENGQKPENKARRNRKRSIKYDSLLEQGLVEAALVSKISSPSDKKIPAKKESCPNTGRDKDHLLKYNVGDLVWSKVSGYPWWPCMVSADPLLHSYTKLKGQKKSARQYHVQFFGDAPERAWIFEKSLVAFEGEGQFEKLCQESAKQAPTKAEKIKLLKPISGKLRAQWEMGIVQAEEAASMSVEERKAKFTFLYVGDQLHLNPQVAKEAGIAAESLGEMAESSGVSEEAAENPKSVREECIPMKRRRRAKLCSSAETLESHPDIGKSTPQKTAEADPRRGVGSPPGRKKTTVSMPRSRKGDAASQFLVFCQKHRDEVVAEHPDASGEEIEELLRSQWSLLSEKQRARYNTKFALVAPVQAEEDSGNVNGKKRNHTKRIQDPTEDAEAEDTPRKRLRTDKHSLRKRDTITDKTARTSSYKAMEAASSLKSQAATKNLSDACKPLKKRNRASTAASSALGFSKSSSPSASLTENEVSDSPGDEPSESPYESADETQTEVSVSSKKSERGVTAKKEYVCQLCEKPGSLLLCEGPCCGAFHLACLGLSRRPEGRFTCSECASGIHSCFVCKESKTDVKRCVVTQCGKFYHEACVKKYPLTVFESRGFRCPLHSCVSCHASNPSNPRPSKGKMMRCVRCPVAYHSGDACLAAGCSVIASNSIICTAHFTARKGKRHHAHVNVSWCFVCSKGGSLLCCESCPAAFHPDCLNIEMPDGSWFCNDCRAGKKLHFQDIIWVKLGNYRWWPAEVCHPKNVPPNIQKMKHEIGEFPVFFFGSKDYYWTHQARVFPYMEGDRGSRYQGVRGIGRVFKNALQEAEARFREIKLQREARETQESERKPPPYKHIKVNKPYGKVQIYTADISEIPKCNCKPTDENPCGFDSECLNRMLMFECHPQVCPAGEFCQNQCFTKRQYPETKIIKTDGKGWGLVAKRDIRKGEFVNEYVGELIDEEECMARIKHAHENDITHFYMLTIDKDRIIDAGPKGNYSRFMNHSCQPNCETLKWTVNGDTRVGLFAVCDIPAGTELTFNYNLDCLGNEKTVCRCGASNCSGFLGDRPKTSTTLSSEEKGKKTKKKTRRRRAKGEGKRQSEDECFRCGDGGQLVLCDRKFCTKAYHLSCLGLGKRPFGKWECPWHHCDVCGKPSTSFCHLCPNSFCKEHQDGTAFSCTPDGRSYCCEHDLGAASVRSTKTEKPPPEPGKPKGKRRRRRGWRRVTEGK
* marks the source's active call; other numbers are inactive results; · = no result shown. A selection: hits, their analogues and other compounds. The true share with any hit is near 1.8%.

SMILES | UHRF1 MBD2 ctr | LEDGF integ inh | MBD2 inh | CASP6 VEID inh | TDP2 inh | NSD2 HMT inh
O=C(C[C@H]1CC[C@H](NC(=O)NC2CCCC2)[C@@H](CO)O1)NCc1ccc(F)cc1 | · | · | · | -1 | · | ·
O=C(NC1CCCC1)N[C@@H]1CC[C@H](CC(=O)N2CCOCC2)O[C@@H]1CO | · | · | · | 0 | · | ·
O=C(CN1C(=O)/C(=C/c2ccco2)SC1=S)NC1CCS(=O)(=O)C1 (centres undefined) | 52* | 55* | 0 | 49* | 16 | 37
Cc1cccnc1NC(=O)/C=C/c1ccc2c(c1)OCO2 | 23* | 7 | 6 | · | 14 | 0
N=C(N)SCc1ncccc1O | · | · | · | 43* | · | 12
CO[C@H]1CN(C)C(=O)c2cc(NC(C)=O)ccc2OC[C@H](C)N(Cc2cncnc2)C[C@@H]1C | · | · | · | 1 | · | ·
Cc1ccc(-c2nn(-c3ccccc3)cc2C=C2SC(=S)N(CCS(=O)(=O)O)C2=O)cc1 | -2 | 0 | -1 | 78* | -2 | ·
Cc1ccc(N2C(=O)[C@@H]3[C@H](C2=O)C2c4ccccc4C=CN2[C@@H]3C(=O)c2ccco2)c(C)c1 (some centres undefined) | -7 | 10 | -7 | · | 26* | ·
Cc1c(C(=O)N2CCCC2)oc2c1-c1nn(CC(=O)NCCCOC(C)C)cc1CC2 | -4 | 3 | 2 | 9 | 11 | 138*
Cc1cccc(N2C(=O)Cc3ccccc3C2=O)c1 | -6 | 2 | -5 | 48* | 5 | 4
CC(=O)N(C1=C(N)C(=O)c2ccccc2C1=O)C(C)C | -6 | 3 | -13 | 12 | 8 | 81*
COc1ccc(C2(c3ccc(OC)cc3)NC(=O)N(CC(=O)Nc3ccc(N4CCOCC4)cc3)C2=O)cc1 | 2 | -5 | -1 | 51* | 9 | 4
O=c1[nH]c2ccccc2cc1CN(Cc1ccco1)S(=O)(=O)c1ccc(F)cc1 | 23* | -6 | 10 | 1 | -9 | -1
NCC[C@@H]1CC[C@@H](NC(=O)c2ccccc2F)[C@H](CO)O1 | · | · | · | 2 | · | ·
O=C(/C=C/c1ccco1)NC1CCCC1 | 7 | 2 | 6 | 17 | -2 | -9
C[C@@H]1CN([C@@H](C)CO)C(=O)c2cc(NS(=O)(=O)c3ccc(Cl)cc3)ccc2O[C@H]1CN(C)C(=O)Nc1ccc(F)cc1 | · | · | · | 2 | · | ·
CCOC(=O)C1=C(O)/C(=C/c2ccc(OCC(=O)O)c(OC)c2)SC1=Nc1ccc(OCC)cc1 | 3 | 2 | -2 | 37* | -3 | 6
C[C@H]1CN([C@@H](C)CO)C(=O)c2cc(C#Cc3ccccc3)cnc2O[C@@H]1CN(C)C(=O)C1CC1 | · | · | · | -2 | · | ·
O=[N+]([O-])c1cc([N+](=O)[O-])c2cccnc2c1Oc1ccccc1O | -9 | -4 | -13 | 45* | -6 | 11
COc1ccc(S(=O)(=O)Nc2ccc3c(c2)C(=O)N([C@H](C)CO)C[C@H](C)[C@H](CN(C)Cc2ccncc2)OCCCC[C@@H](C)O3)cc1 | · | · | · | -1 | · | ·
CCC(=O)Nc1ccc2c(c1)OC[C@@H](C)N(C(=O)CC1CC1)C[C@@H](C)[C@H](OC)CN(C)C2=O | · | · | · | 4 | · | ·
C[C@H]1CN([C@@H](C)CO)C(=O)c2cccc(NC(=O)c3ccncc3)c2O[C@@H]1CN(C)C(=O)Nc1ccc(F)cc1 | · | · | · | 1 | · | ·
COC(=O)[C@]12C[C@H](CC(=O)NCc3ccc(C)o3)C(=O)N(Cc3ccccc3)C1=C[C@H](C1CCCC1)O[C@@H]2C | -1 | 5 | -1 | 66* | -22 | ·
O=C(Nc1ccccc1)N1CCCCN2[C@@H](CO)[C@@H](c3ccc(Br)cc3)[C@@H]2C1 | · | · | · | 0 | · | ·
COc1cccc(C2C(C(=O)Nc3ccccc3)=C(C)N=c3s/c(=C/c4ccc(OCC(=O)O)cc4)c(=O)n32)c1 (centres undefined) | -5 | 4 | -5 | · | 8 | 5
SMILES | UHRF1 MBD2 ctr | LEDGF integ inh | MBD2 inh | CASP6 VEID inh | TDP2 inh | NSD2 HMT inh
CSc1ccccc1NC(=O)COC(=O)/C=C/c1ccco1 | · | · | · | 41* | · | -1
O=C(CSc1ccsc1[N+](=O)[O-])Nc1cccc(F)c1 | 4 | 4 | 5 | 41* | 12 | 5
O=C(O)c1cc(-c2c[nH]c3ccccc23)nc2ccc3ccccc3c12 | 21* | 1 | 1 | 2 | 5 | -5
CCCCOC(=O)Nc1ccc(S(=O)(=O)Nc2onc(C)c2C)cc1 | 21* | -3 | -2 | 2 | 9 | -2
CC1=C(C#N)C2(O)C(=O)c3ccccc3C2(O)N1 (centres undefined) | 3 | -10 | 4 | 5 | -12 | 4
CC(=O)N(C)C1=C(N2CCOCC2)C(=O)c2ccccc2C1=O | · | · | · | · | · | 98*
Cc1c(Cl)c(C(F)(F)F)nn1CC(=O)NCc1ccco1 | -2 | -2 | -1 | 3 | 5 | 3
CCOC(=O)c1oc2ccc(CNC(C)(C)C)c(Cl)c2c1C | 97* | 3 | -3 | -3 | -13 | ·
CCOC(=O)C(C)Oc1cc(Cl)c(C=O)cc1OC (centres undefined) | 62* | 2 | -1 | 1 | 13 | 0
O=C(CC1CC1)N1[C@@H](CO)[C@H](c2ccccc2)C12CN(Cc1ccncc1)C2 | · | · | · | 0 | · | ·
COc1cccc(NC(=O)N2CC(=O)N3[C@H](CO)[C@@H](c4ccc(C#CCC5CCCC5)cc4)[C@H]3C2)c1 | · | · | · | 0 | · | ·
O=S1(=O)CCOCCCN1Cc1ccccc1F | 41* | 1 | -3 | 5 | 6 | ·
O=C(C[C@H]1CC[C@H]2[C@@H](COC[C@@H](O)CN2C(=O)c2ccccc2)O1)Nc1ccccc1 | · | · | · | -2 | · | ·
CO[C@H]1CN(C)C(=O)c2ccc(NS(=O)(=O)c3cccc(Cl)c3)cc2OC[C@@H](C)NC[C@@H]1C | · | · | · | -1 | · | ·
Cc1c(C(=O)Nc2ccc(F)c(F)c2)oc2ccc(S(=O)(=O)N3CCCCC3)cc12 | 23* | -3 | 4 | 0 | -10 | -2
COc1cc(OC)cc(C(=O)NNC(=O)CNC(=O)c2cccs2)c1 | 0 | 2 | -8 | 62* | -17 | -3
COc1cccc(OC)c1C(=O)Nc1ccc(N2CCN(C(=O)c3cccs3)CC2)cc1 | 1 | 2 | -3 | 4 | 16 | 22
CN(C)CC(=O)N1[C@H](C(=O)NCc2ccccc2F)[C@@H](CO)[C@@H]2Cn3c(cccc3=O)[C@@H]21 | · | · | · | 0 | · | ·
Cc1[nH]c2ccccc2c1/C=N/NC(=O)c1cccc(F)c1 | -1 | -6 | -1 | 0 | -7 | 3
C#CCOc1ccc(CNC[C@H]2O[C@@H](n3ccc(N)nc3=O)[C@H](O)[C@@H]2O)cc1 | -2 | 1 | 0 | 39* | 11 | ·
O=C(COC(=O)CNC(=O)c1ccc(Cl)c([N+](=O)[O-])c1)NNC(=O)c1cccs1 | -2 | 0 | 1 | 3 | 3 | 0
C[C@@H]1CN([C@H](C)CO)C(=O)c2cccc(N(C)C)c2O[C@H]1CN(C)C | · | · | · | 2 | · | ·
